Test results taken from ChEMBL document CHEMBL4699485, “Discovery and Development of SPR519 as a Potent, Selective, and Orally Bioavailable Inhibitor of PI3Kα and mTOR Kinases for the Treatment of Solid Tumors” (J Med Chem, 2020).

Tests used:
[1] = Toxicity in Swiss mouse assessed as discoloration of liver at 30 mg/kg, po administered twice daily via gavage for 5 days and measured post last dose; assay type: organism-based; conditions: in vivo, 120 h, time 5 day
In short: (§1)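 Female Swiss mice (3 treated, 2 controls) were gavaged twice daily for 5 days, with compound in 0.5% CMC and Tween 80. After the last dosing the animals were sacrificed. Liver, kidney, lung, uterus and brain were excised and inspected visually for morphology and color change.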

[2] = biological target: Phosphatidylinositol 4,5-bisphosphate 3-kinase catalytic subunit delta isoform (Homo sapiens) (UniProt O00329); experiment: Inhibition of human PI3kdelta at 1 uM using fluorescently labeled peptide substrate measured after 3 hrs by microfluidic mobility shift assay relative to control
Chain of Phosphatidylinositol 4,5-bisphosphate 3-kinase catalytic subunit delta isoform (Homo sapiens) (O00329 whole entry, canonical isoform): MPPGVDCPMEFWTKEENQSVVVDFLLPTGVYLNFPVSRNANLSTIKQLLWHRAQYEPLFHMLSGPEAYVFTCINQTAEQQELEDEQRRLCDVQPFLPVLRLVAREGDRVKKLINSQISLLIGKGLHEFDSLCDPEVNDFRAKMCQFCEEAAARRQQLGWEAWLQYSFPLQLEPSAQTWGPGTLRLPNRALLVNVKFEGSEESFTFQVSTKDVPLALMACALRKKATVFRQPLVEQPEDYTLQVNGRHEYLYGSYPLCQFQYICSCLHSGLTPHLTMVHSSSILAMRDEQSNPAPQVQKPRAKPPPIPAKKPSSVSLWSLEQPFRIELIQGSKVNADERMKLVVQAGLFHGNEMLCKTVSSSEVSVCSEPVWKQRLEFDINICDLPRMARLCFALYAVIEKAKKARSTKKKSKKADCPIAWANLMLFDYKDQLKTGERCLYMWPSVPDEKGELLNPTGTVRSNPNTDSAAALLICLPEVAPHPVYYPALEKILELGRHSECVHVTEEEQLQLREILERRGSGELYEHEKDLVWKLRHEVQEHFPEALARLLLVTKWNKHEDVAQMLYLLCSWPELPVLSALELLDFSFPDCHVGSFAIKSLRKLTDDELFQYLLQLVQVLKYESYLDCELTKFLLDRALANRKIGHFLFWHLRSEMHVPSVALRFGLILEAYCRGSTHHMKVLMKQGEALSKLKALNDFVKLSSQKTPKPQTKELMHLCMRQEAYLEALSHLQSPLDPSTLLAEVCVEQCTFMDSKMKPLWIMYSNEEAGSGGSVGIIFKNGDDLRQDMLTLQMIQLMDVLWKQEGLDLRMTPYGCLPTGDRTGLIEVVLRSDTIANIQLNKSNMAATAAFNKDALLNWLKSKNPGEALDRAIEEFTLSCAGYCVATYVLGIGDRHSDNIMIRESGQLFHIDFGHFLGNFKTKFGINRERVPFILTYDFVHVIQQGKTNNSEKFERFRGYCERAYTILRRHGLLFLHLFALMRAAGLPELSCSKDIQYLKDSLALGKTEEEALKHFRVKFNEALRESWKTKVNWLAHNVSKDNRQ
In short: (§2)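 Single-concentration screen at 1 µM in duplicate, 1% final DMSO. Kinase (typically 1 nM), fluorescently labeled peptide substrate (typically 1 µM), ATP at Km and Mg²⁺ incubated about 3 h at 25 °C, then EDTA-quenched. Substrate and phosphorylated product separated by microfluidic electrophoresis and quantified by fluorescence.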

[3] = Metabolic stability in dog liver microsomes assessed as parent compound remaining at 10 uM remaining after 120 mins in presence of NADPH by HPLC analysis; assay type: ADME, Canis lupus familiaris, Microsome; conditions: read-out: Stabilty
In short: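 Compound at 10 µM was incubated with 0.5 mg/mL liver microsomes and 1 mM NADPH (final). Samples were taken at 0, 15, 30, 60 and 120 min and stopped with acetonitrile, then centrifuged and the supernatant analysed by HPLC. Percent parent remaining was set relative to the 0 min peak area (100%).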

HCT-116 = experiment: Antitumor activity against human HCT-116 cells xenografted in po dosed CD1 nude mouse assessed as reduction in tumor volume administered once daily for 21 days and measured at 3 days interval during compound dosing; assay type: functional, organism-based; conditions: dose mg/kg 2.5-20, time 21.0 day
In short: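 Female CD1 nude mice bearing subcutaneous HCT116 xenografts, randomized at average tumor size 120–130 mm³, five per group. Dosed orally once daily at 2.5, 5, 10 or 20 mg/kg for 21 days alongside a vehicle control. Caliper measurement of tumor volume as (width² × length)/2, monitored every third day.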

[4] = Drug level in Swiss mouse liver at 30 mg/kg, po administered twice daily via gavage for 5 days and measured post last dose by LC-MS/MS analysis; assay type: ADME, organism-based; conditions: time 5 day, read-out: Drug uptake
In short: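 Female Swiss mice (n=3) given 30 mg/kg in 0.5% CMC/Tween 80 by oral gavage twice daily for 5 days, with two vehicle controls. After sacrifice, liver, kidney, lung, uterus and brain were collected, homogenized in water and solvent-extracted. Drug concentration (ng/g) measured by LC-MS/MS.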

[5] = Cmax in Swiss mouse at 3 mg/kg, po via gavage by LC-MS/MS analysis; assay type: ADME, organism-based; set-up: route oral, dose 3 mg/kg; conditions: in vivo
In short: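 Female Swiss mice (n=3/group), fasted overnight, given single oral gavage dose in 0.5% CMC/0.5% Tween 80 (10 mL/kg) at 1, 3 or 10 mg/kg. Serial blood sampling at 0.16–8 h into heparinized tubes. Plasma extracted with acetonitrile containing verapamil internal standard and quantified by LC-MS/MS. Cmax, Tmax, AUC and t1/2 derived from the concentration–time profile.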

[6] = Toxicity in Swiss mouse assessed as morphological changes in uterus at 30 mg/kg, po administered twice daily via gavage for 5 days and measured post last dose; assay type: organism-based; conditions: in vivo, 120 h, time 5 day; in short: as §1
[7] = biological target: Receptor-type tyrosine-protein kinase FLT3 (Homo sapiens) (UniProt P36888); experiment: Inhibition of human FLT3 at 1 uM using fluorescently labeled peptide substrate measured after 3 hrs by microfluidic mobility shift assay relative to control; in short: as §2
Chain of Receptor-type tyrosine-protein kinase FLT3 (Homo sapiens) (P36888 whole entry): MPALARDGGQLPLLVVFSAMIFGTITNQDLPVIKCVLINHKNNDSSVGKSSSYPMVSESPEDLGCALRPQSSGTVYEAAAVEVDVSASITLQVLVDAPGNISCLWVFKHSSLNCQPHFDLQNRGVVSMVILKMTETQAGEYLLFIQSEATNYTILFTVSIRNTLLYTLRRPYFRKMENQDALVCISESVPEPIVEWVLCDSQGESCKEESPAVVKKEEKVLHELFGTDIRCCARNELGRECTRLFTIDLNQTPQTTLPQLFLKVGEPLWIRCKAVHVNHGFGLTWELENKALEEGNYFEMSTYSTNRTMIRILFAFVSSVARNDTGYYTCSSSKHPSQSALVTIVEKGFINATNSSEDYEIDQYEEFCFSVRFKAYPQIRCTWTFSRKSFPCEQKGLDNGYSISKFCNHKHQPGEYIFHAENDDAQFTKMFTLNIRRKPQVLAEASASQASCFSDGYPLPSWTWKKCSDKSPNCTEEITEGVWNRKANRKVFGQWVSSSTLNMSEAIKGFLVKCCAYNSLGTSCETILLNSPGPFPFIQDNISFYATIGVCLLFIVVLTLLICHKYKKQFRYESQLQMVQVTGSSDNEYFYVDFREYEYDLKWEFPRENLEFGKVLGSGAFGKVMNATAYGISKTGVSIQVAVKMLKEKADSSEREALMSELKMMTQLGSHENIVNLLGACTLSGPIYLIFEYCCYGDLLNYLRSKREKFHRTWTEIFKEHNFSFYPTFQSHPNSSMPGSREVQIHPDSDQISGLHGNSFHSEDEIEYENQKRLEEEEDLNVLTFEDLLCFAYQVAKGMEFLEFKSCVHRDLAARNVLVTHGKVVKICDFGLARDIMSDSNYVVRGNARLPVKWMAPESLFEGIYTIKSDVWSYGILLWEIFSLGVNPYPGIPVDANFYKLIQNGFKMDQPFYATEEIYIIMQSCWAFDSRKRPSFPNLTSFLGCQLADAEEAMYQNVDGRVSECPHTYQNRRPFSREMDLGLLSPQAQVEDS

[8] = Toxicity in Swiss mouse assessed as change in body coat at 10 mg/kg, po administered twice daily via gavage for 5 days and measuring daily during compound dosing; assay type: organism-based; conditions: in vivo, 120 h, time 5 day
In short: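 Female Swiss mice (3 treated, 2 vehicle controls) received oral gavage twice daily for 5 days, with compound formulated in 0.5% CMC and Tween 80. Body weight, body temperature, body coat, feed intake, eyes, feces and general activity were observed daily.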

[9] = biological target: Inhibitor of nuclear factor kappa-B kinase subunit epsilon (Homo sapiens) (UniProt Q14164); experiment: Inhibition of human IKBKE at 1 uM using fluorescently labeled peptide substrate measured after 3 hrs by microfluidic mobility shift assay relative to control; in short: as §2
Chain of Inhibitor of nuclear factor kappa-B kinase subunit epsilon (Homo sapiens) (Q14164 whole entry): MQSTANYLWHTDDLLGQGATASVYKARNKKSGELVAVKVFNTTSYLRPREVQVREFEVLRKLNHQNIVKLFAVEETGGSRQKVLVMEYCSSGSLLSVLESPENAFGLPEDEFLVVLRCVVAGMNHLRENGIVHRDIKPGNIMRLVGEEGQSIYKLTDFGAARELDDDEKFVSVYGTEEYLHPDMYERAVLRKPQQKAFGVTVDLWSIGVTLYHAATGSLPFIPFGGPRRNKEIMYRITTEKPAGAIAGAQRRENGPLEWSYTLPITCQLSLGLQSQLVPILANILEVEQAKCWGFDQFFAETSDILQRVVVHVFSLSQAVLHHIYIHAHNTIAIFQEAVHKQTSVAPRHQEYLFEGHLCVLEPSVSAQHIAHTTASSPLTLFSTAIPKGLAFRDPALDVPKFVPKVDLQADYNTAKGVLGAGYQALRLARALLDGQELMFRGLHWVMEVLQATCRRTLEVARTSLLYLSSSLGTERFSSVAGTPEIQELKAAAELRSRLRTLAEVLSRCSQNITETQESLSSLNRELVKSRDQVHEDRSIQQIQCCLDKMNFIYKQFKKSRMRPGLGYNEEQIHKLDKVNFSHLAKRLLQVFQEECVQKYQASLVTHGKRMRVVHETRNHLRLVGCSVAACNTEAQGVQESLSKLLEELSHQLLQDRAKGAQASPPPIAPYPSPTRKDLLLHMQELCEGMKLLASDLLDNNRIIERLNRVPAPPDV

[10] = biological target: Inhibitor of nuclear factor kappa-B kinase subunit beta (Homo sapiens) (UniProt O14920); experiment: Inhibition of human IKBKB at 1 uM using fluorescently labeled peptide substrate measured after 3 hrs by microfluidic mobility shift assay relative to control; in short: as §2
Chain of Inhibitor of nuclear factor kappa-B kinase subunit beta (Homo sapiens) (O14920 whole entry): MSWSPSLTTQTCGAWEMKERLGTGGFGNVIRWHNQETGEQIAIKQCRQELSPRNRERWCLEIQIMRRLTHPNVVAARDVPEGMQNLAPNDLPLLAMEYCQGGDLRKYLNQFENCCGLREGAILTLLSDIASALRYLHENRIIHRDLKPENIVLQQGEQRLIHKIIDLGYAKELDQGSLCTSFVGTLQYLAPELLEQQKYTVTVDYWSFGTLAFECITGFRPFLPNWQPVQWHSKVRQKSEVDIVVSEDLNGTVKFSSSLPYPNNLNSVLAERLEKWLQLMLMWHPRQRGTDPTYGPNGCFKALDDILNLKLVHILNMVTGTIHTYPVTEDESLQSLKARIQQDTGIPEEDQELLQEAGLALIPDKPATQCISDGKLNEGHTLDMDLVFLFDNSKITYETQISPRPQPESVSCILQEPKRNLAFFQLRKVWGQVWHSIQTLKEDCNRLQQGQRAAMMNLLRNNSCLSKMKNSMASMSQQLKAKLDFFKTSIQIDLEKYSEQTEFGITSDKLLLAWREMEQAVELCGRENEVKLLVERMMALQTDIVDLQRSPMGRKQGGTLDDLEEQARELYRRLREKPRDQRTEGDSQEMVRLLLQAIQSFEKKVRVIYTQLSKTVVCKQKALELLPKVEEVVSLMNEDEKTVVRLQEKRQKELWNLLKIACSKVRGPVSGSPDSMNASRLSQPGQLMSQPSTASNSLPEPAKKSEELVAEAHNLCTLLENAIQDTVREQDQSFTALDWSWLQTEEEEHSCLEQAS

## CN(C)C(=O)c1ccc(Oc2nc(-c3cnc(N)s3)nc(N3CCOCC3)n2)cc1
[1]
  Activity: Toxic
[2]
  inhibition: 88%
[3]
  remaining at 2 h, 10 µM: 105%
HCT-116
  Activity: Dose-dependent effect
[4]
  concentration at 120 h: 85 ng/g
[5]
  Cmax: 6.9 µM
[6]
  Activity: Non-Toxic
[7]
  inhibition: 9%
[8]
  Activity: Non-Toxic
[9]
  inhibition: -1%
[10]
  inhibition: -3%
